Measured values from ChEMBL document CHEMBL3616437, “Thiazole compounds with activity against Cryptococcus gattii and Cryptococcus neoformans in vitro” (Eur J Med Chem, 2015).
Calls of active or inactive are those of the source. No cut-off for these calls is given here.

What was measured:
[1] = system: Cryptococcus bacillisporus; assay: Ratio of compound MIC for Cryptococcus gattii ATCC 32608 in presence of amphotericin B to compound MIC for Cryptococcus gattii ATCC 32608 in absence of amphotericin B by checkerboard microtiter test; format: functional
Procedure, shortened: (§1)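 Checkerboard microdilution: eight two-fold dilutions of test compound (0.11 to 15.6 µM) crossed with amphotericin B (0.025 to 3.9 µM, in DMSO) or fluconazole (0.48 to 62.5 µM, in water). Inoculum per CLSI M27-A3 in RPMI-MOPS pH 7.0, 1-5 x10^3 cells/mL. Growth 48 to 72 h. Effective MIC is the combination concentration giving complete inhibition. FICs derived from MICs in combination versus alone.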

[2] = system: Cryptococcus gattii species complex; assay: Ratio of compound MIC for Cryptococcus gattii 135L/03 in presence of amphotericin B to compound MIC for Cryptococcus gattii 135L/03 in absence of amphotericin B by checkerboard microtiter test; format: functional, Cryptococcus bacillisporus
[3] = system: Cryptococcus gattii species complex; assay: Ratio of compound MIC for Cryptococcus gattii L27/01 in presence of amphotericin B to compound MIC for Cryptococcus gattii L27/01 in absence of amphotericin B by checkerboard microtiter test; format: functional, Cryptococcus bacillisporus; procedure, shortened: as §1
Cryptococcus neoformans [4] = assay: Ratio of compound MIC for Cryptococcus neoformans WP in presence of fluconazole to compound MIC for Cryptococcus neoformans WP in absence of fluconazole by checkerboard microtiter test; format: functional; procedure, shortened: as §1
Cryptococcus gattii [5] = assay: Ratio of compound MIC for Cryptococcus gattii ATCC 24065 in presence of fluconazole to compound MIC for Cryptococcus gattii ATCC 24065 in absence of fluconazole by checkerboard microtiter test
Cryptococcus neoformans [6] = assay: Ratio of compound MIC for Cryptococcus neoformans CN31 in presence of amphotericin B to compound MIC for Cryptococcus neoformans CN31 in absence of amphotericin B by checkerboard microtiter test; format: functional; procedure, shortened: as §1
[7] = system: Cryptococcus gattii species complex; assay: Antifungal activity against Cryptococcus gattii 196L/03 assessed as reduction in ergosterol content at MIC after 24 hrs by spectrophotometric analysis; format: functional, organism-based; conditions: Cryptococcus bacillisporus
Procedure, shortened: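 Pellet washed and weighed, then saponified in 25% ethanolic KOH at 85°C for 1 h. Extracted with water and n-heptane, read at 282 and 230 nm. Ergosterol taken from a standard curve and expressed as % of growth control.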

Cryptococcus gattii [8] = assay: Ratio of compound MIC for Cryptococcus gattii ATCC 24065 in presence of amphotericin B to compound MIC for Cryptococcus gattii ATCC 24065 in absence of amphotericin B by checkerboard microtiter test
[9] = system: Cryptococcus gattii species complex; assay: Ratio of compound MIC for Cryptococcus gattii 135L/03 in presence of fluconazole to compound MIC for Cryptococcus gattii 135L/03 in absence of fluconazole by checkerboard microtiter test; format: functional, Cryptococcus bacillisporus; procedure, shortened: as §1
[10] = system: Cryptococcus gattii species complex; assay: Ratio of compound MIC for Cryptococcus gattii 23/10993 in presence of fluconazole to compound MIC for Cryptococcus gattii 23/10993 in absence of fluconazole by checkerboard microtiter test; format: functional, Cryptococcus bacillisporus; procedure, shortened: as §1
[11] = system: Cryptococcus gattii species complex; assay: Ratio of compound MIC for Cryptococcus gattii 1913ER in presence of fluconazole to compound MIC for Cryptococcus gattii 1913ER in absence of fluconazole by checkerboard microtiter test; format: functional, Cryptococcus bacillisporus; procedure, shortened: as §1
[12] = system: Cryptococcus gattii species complex; assay: Ratio of compound MIC for Cryptococcus gattii L24/01 in presence of fluconazole to compound MIC for Cryptococcus gattii L24/01 in absence of fluconazole by checkerboard microtiter test; format: functional, Cryptococcus bacillisporus; procedure, shortened: as §1
Cryptococcus neoformans [13] = assay: Ratio of compound MIC for Cryptococcus neoformans F10 in presence of amphotericin B to compound MIC for Cryptococcus neoformans F10 in absence of amphotericin B by checkerboard microtiter test; format: functional; procedure, shortened: as §1
[14] = system: Cryptococcus gattii species complex; assay: Ratio of compound MIC for Cryptococcus gattii L24/01 in presence of amphotericin B to compound MIC for Cryptococcus gattii L24/01 in absence of amphotericin B by checkerboard microtiter test; format: functional, Cryptococcus bacillisporus; procedure, shortened: as §1
Cryptococcus neoformans [15] = assay: Ratio of compound MIC for Cryptococcus neoformans CN31 in presence of fluconazole to compound MIC for Cryptococcus neoformans CN31 in absence of fluconazole by checkerboard microtiter test; format: functional; procedure, shortened: as §1
Cryptococcus neoformans [16] = assay: Ratio of compound MIC for Cryptococcus neoformans ATCC 28957 in presence of amphotericin B to compound MIC for Cryptococcus neoformans ATCC 28957 in absence of amphotericin B by checkerboard microtiter test; format: functional; procedure, shortened: as §1
[17] = system: Cryptococcus gattii species complex; assay: Ratio of compound MIC for Cryptococcus gattii 196L/03 in presence of fluconazole to compound MIC for Cryptococcus gattii 196L/03 in absence of fluconazole by checkerboard microtiter test; format: functional, Cryptococcus bacillisporus; procedure, shortened: as §1
Cryptococcus neoformans [18] = assay: Ratio of compound MIC for Cryptococcus neoformans ATCC 24067 in presence of fluconazole to compound MIC for Cryptococcus neoformans ATCC 24067 in absence of fluconazole by checkerboard microtiter test; format: functional; procedure, shortened: as §1
Cryptococcus neoformans [19] = assay: Ratio of compound MIC for Cryptococcus neoformans VM-MCMMPI in presence of fluconazole to compound MIC for Cryptococcus neoformans VM-MCMMPI in absence of fluconazole by checkerboard microtiter test; format: functional; procedure, shortened: as §1
Cryptococcus neoformans [20] = assay: Ratio of compound MIC for Cryptococcus neoformans ATCC 62066 in presence of fluconazole to compound MIC for Cryptococcus neoformans ATCC 62066 in absence of fluconazole by checkerboard microtiter test; format: functional; procedure, shortened: as §1
[21] = system: Cryptococcus gattii species complex; assay: Ratio of compound MIC for Cryptococcus gattii 196L/03 in presence of amphotericin B to compound MIC for Cryptococcus gattii 196L/03 in absence of amphotericin B by checkerboard microtiter test; format: functional, Cryptococcus bacillisporus; procedure, shortened: as §1
[22] = system: Cryptococcus bacillisporus; assay: Ratio of compound MIC for Cryptococcus gattii ATCC 32608 in presence of fluconazole to compound MIC for Cryptococcus gattii ATCC 32608 in absence of fluconazole by checkerboard microtiter test; format: functional; procedure, shortened: as §1
[23] = system: Cryptococcus gattii species complex; assay: Ratio of compound MIC for Cryptococcus gattii L27/01 in presence of fluconazole to compound MIC for Cryptococcus gattii L27/01 in absence of fluconazole by checkerboard microtiter test; format: functional, Cryptococcus bacillisporus; procedure, shortened: as §1
[24] = system: Cryptococcus gattii species complex; assay: Ratio of compound MIC for Cryptococcus gattii ICB181 in presence of amphotericin B to compound MIC for Cryptococcus gattii ICB181 in absence of amphotericin B by checkerboard microtiter test; format: functional, Cryptococcus bacillisporus; procedure, shortened: as §1
Cryptococcus neoformans [25] = assay: Ratio of compound MIC for Cryptococcus neoformans F10 in presence of fluconazole to compound MIC for Cryptococcus neoformans F10 in absence of fluconazole by checkerboard microtiter test; format: functional; procedure, shortened: as §1
Cryptococcus neoformans [26] = assay: Ratio of compound MIC for Cryptococcus neoformans 28JF in presence of fluconazole to compound MIC for Cryptococcus neoformans 28JF in absence of fluconazole by checkerboard microtiter test; format: functional; procedure, shortened: as §1
Cryptococcus neoformans [27] = assay: Ratio of compound MIC for Cryptococcus neoformans VM-MCMMPI in presence of amphotericin B to compound MIC for Cryptococcus neoformans VM-MCMMPI in absence of amphotericin B by checkerboard microtiter test; format: functional; procedure, shortened: as §1
Cryptococcus neoformans [28] = assay: Ratio of compound MIC for Cryptococcus neoformans 96806 in presence of fluconazole to compound MIC for Cryptococcus neoformans 96806 in absence of fluconazole by checkerboard microtiter test; format: functional; procedure, shortened: as §1
Cryptococcus neoformans [29] = assay: Ratio of compound MIC for Cryptococcus neoformans ATCC 62066 in presence of amphotericin B to compound MIC for Cryptococcus neoformans ATCC 62066 in absence of amphotericin B by checkerboard microtiter test; format: functional; procedure, shortened: as §1

COc1ccc(-c2csc(N/N=C(\C)CCO)n2)cc1
fractional inhibitory concentration index (FICI) [1]: 3.14 | fractional inhibitory concentration index (FICI) [2]: 4.98 | fractional inhibitory concentration index (FICI) [3]: 4.61 | fractional inhibitory concentration index (FICI) (Cryptococcus neoformans [4]): 2.32 | fractional inhibitory concentration index (FICI) (Cryptococcus gattii [5]): 0.88 | fractional inhibitory concentration index (FICI) (Cryptococcus neoformans [6]): 4.98 | Activity [7]: inactive | fractional inhibitory concentration index (FICI) (Cryptococcus gattii [8]): 2.98 | fractional inhibitory concentration index (FICI) [9]: 2.38 | fractional inhibitory concentration index (FICI) [10]: 2.28 | fractional inhibitory concentration index (FICI) [11]: 2.47 | fractional inhibitory concentration index (FICI) [12]: 3.32 | fractional inhibitory concentration index (FICI) (Cryptococcus neoformans [13]): 2.47 | fractional inhibitory concentration index (FICI) [14]: 4.98 | fractional inhibitory concentration index (FICI) (Cryptococcus neoformans [15]): 4.38 | fractional inhibitory concentration index (FICI) (Cryptococcus neoformans [16]): 1.98 | fractional inhibitory concentration index (FICI) [17]: 1.95 | fractional inhibitory concentration index (FICI) (Cryptococcus neoformans [18]): 1.92 | fractional inhibitory concentration index (FICI) (Cryptococcus neoformans [19]): 4.33 | fractional inhibitory concentration index (FICI) (Cryptococcus neoformans [20]): 2.3 | fractional inhibitory concentration index (FICI) [21]: 9.38 | fractional inhibitory concentration index (FICI) [22]: 2.32 | fractional inhibitory concentration index (FICI) [23]: 2.14 | fractional inhibitory concentration index (FICI) [24]: 9.55 | fractional inhibitory concentration index (FICI) (Cryptococcus neoformans [25]): 4.33 | fractional inhibitory concentration index (FICI) (Cryptococcus neoformans [26]): 1.47 | fractional inhibitory concentration index (FICI) (Cryptococcus neoformans [27]): 1.58 | fractional inhibitory concentration index (FICI) (Cryptococcus neoformans [28]): 2.01 | fractional inhibitory concentration index (FICI) (Cryptococcus neoformans [29]): 2.58
